# Data as given in ChEMBL document CHEMBL2384964, “Dual-acting histone deacetylase-topoisomerase I inhibitors” (Bioorg Med Chem Lett, 2013).
# Activity calls are given as the source filed them. The calls are words filed in the database; no cut-off is given here.
# Tests used:
# [1] = molecular target: T1, Histone deacetylase 1 (Homo sapiens, UniProt Q13547); test: Inhibition of HDAC1 in human HeLa cells using Fluor-de-Lys as substrate after 15 mins by fluorescence assay; format: cell-based
# [2] = molecular target: T2, Histone deacetylase 8 (Homo sapiens, UniProt Q9BY41); test: Inhibition of HDAC8 in human HeLa cells using Fluor-de-Lys as substrate after 15 mins by fluorescence assay; format: cell-based
# T2 sequence (Q9BY41 whole entry): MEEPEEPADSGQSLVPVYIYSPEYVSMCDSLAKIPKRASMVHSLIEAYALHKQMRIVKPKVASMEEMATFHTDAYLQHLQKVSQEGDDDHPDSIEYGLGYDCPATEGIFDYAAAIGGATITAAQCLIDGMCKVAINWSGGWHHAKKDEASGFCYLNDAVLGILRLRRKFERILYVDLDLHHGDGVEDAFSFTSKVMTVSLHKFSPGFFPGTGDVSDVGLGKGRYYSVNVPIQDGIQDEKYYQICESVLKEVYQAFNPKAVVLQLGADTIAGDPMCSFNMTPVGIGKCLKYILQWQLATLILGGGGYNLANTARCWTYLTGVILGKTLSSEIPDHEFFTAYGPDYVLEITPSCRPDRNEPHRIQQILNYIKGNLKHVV
# [3] = molecular target: T3, DNA topoisomerase 1 (Homo sapiens) (UniProt P11387); test: Inhibition of topoisomerase-1 (unknown origin) assessed as reduction of pBR322 plasmid DNA relaxation at 50 uM after 30 mins by agarose gel electrophoresis
# T3 sequence (whole entry): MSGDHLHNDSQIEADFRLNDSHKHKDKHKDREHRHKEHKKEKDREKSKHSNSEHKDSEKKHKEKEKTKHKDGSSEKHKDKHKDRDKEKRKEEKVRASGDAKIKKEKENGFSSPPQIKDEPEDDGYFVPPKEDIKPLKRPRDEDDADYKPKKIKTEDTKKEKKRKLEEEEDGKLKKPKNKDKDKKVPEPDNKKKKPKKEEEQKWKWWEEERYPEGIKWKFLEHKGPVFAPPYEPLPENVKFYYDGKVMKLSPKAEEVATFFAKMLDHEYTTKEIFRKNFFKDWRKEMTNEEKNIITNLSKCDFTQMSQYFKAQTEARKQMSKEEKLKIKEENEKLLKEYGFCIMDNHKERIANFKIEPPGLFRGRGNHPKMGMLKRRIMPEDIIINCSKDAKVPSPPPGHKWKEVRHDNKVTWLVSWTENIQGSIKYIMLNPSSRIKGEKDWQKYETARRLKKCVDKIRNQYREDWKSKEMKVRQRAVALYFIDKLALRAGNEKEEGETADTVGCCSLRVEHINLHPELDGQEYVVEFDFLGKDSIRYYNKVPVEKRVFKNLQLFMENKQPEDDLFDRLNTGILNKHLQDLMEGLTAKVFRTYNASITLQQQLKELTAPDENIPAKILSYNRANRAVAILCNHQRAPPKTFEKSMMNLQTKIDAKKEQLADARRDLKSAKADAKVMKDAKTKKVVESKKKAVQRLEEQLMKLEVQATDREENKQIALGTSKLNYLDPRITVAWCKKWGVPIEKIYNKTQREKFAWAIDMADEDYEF
# How it was run: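 Supercoiled pBR322 plasmid incubated with Topo I, test agents at 50 μM, SN-38 as positive control. Reactions stopped with SDS, run on agarose gel, DNA stained with a nucleic acid dye; relaxation judged by band migration.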
# [4] = molecular target: T4, Protein deacetylase HDAC6 (Homo sapiens, UniProt Q9UBN7); test: Inhibition of HDAC6 in human HeLa cells using Fluor-de-Lys as substrate after 15 mins by fluorescence assay; format: cell-based
# T4 sequence (Q9UBN7 whole entry): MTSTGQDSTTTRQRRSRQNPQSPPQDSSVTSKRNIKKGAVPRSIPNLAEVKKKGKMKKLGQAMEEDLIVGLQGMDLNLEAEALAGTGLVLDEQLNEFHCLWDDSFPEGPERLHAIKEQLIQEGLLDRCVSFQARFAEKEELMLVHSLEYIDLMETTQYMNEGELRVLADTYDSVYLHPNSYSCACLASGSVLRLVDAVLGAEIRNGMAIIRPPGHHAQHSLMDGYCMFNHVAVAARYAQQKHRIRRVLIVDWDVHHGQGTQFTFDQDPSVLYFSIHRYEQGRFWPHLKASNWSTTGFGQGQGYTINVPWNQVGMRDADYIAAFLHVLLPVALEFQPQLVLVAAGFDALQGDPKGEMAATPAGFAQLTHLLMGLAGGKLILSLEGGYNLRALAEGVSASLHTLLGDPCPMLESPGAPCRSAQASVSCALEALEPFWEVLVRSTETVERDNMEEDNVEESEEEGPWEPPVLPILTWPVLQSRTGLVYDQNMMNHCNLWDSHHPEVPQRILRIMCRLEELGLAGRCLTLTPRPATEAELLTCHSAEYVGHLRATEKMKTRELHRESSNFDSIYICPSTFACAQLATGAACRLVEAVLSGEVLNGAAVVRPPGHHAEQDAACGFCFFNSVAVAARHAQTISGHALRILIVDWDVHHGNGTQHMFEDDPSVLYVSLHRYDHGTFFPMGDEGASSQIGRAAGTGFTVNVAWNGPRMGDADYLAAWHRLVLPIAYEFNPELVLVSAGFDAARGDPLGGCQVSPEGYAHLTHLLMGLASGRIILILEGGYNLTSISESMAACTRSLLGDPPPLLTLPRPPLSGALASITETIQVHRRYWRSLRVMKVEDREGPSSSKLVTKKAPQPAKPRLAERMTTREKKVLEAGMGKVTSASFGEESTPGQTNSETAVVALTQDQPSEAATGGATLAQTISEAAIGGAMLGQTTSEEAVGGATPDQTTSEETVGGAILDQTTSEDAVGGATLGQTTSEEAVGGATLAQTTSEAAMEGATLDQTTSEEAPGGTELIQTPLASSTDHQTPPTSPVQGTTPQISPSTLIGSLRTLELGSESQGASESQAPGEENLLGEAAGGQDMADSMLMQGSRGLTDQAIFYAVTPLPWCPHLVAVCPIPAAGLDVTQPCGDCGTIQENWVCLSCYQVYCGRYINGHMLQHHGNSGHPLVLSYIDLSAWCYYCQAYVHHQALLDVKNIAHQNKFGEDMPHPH
# [5] = molecular target: Histone deacetylase; test: Inhibition of HDAC in human HeLa cells using Fluor-de-Lys as substrate after 15 mins by fluorescence assay; format: cell-based
# [6] = tested on: DU-145; test: Cytotoxicity against human DU145 cells assessed as inhibition of cell viability after 72 hrs by MTS assay; format: functional, cell-based; settings: DU-145, 72 h
# How it was run: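 DU-145 prostate carcinoma cells exposed to compound for 72 h; viability read by MTS assay. IC50 values are means of two experiments, each run in triplicate.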
# [7] = molecular target: T5, Histone deacetylase (Homo sapiens) (UniProt Q13547+O15379+Q9UBN7+Q92769+Q9UQL6+Q8WUI4+Q9BY41+Q96DB2+P56524+Q9UKV0+Q969S8); test: Inhibition of HDAC in human DU145 cells assessed as upregulation of p21waf1 expression after 24 hrs by Western blot analysis; format: cell-based; settings: DU-145
# How it was run: (§1)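 DU-145 cells treated for 24 h at 2.5 and 5.0 μM (SAHA, conjugates) or 0.1 and 0.5 μM (SN-38); lysates immunoblotted for p21waf1, with actin as loading control.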
# [8] = molecular target: T5, Histone deacetylase (Homo sapiens); test: Inhibition of HDAC in human HeLa cells using Fluor-de-Lys as substrate up to 10 uM after 15 mins by fluorescence assay; format: cell-based
# How it was run: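 Enzyme source is HeLa cell nuclear extract with a fluorogenic substrate; fluorescence read near 460 nm. Compound-only wells without enzyme give background (camptothecin emits at 434 nm), which is subtracted. Each value from three independent experiments.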
# [9] = molecular target: T5, Histone deacetylase (Homo sapiens); test: Inhibition of HDAC in human DU145 cells assessed as upregulation of p21waf1 expression at 0.1 to 0.5 uM after 24 hrs by Western blot analysis; format: cell-based; settings: DU-145; how it was run: as §1
# [10] = molecular target: T6, Histone deacetylase 8 (Homo sapiens) (UniProt Q9BY41); test: Inhibition of HDAC8 in human HeLa cells using Fluor-de-Lys as substrate up to 10 uM after 15 mins by fluorescence assay; format: cell-based
# T6 sequence (whole entry): T2 sequence (Q9BY41 whole entry)
# How it was run: (§2)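 Run by a contract testing laboratory, duplicate wells at each concentration; values reported with standard error.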
# [11] = molecular target: T1, Histone deacetylase 1; test: Inhibition of HDAC1 in human HeLa cells using Fluor-de-Lys as substrate up to 10 uM after 15 mins by fluorescence assay; format: cell-based; how it was run: as §2
# T1 sequence (Q13547 whole entry): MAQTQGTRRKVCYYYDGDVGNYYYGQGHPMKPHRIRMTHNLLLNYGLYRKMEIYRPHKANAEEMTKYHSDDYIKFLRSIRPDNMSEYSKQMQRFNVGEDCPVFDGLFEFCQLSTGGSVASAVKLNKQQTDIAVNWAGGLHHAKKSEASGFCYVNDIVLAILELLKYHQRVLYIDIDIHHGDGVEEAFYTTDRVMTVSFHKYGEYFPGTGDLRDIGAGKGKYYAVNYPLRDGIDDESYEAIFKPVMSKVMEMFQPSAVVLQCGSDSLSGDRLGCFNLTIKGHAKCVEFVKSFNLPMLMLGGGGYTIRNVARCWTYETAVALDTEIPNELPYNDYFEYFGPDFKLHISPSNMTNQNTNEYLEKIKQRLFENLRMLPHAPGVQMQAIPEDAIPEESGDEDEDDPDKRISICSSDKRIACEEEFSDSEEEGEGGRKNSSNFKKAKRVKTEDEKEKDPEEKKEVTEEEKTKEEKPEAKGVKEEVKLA
Compound,IC50 [1] [nM],IC50 [2] [nM],Topo I inhibition (active/inactive) [3],IC50 [4] [nM],IC50 [5] [nM],IC50 [6] [nM],inhibition [7],inhibition [8],inhibition [9],inhibition [10],inhibition [11]
CC[C@@]1(O)C(=O)OCc2c1cc1n(c2=O)Cc2cc3cc(OCc4cn(CCCCCCC(=O)NO)nn4)ccc3nc2-1,37,1050,Active,81,56.2,2030,,,,,
CC[C@@]1(O)C(=O)OCc2c1cc1n(c2=O)Cc2cc3cc(OCc4cn(CCCCCC(=O)NO)nn4)ccc3nc2-1,,,Active,,112.2,1950,Dose-dependent effect,,,,
CCc1c2c(nc3ccc(O)cc13)-c1cc3c(c(=O)n1C2)COC(=O)[C@]3(O)CC [7-ETHYL-10-HYDROXYCAMPTOTHECIN],,,,,,110,,inactive,Active,,
CCc1c2c(nc3ccc(OCc4cn(CCCCCCCC(=O)NO)nn4)cc13)-c1cc3c(c(=O)n1C2)COC(=O)[C@]3(O)CC,369,2600,Active,75,212.3,3510,,,,,
CCc1c2c(nc3ccc(OCc4cn(CCCCCCC(=O)NO)nn4)cc13)-c1cc3c(c(=O)n1C2)COC(=O)[C@]3(O)CC,50,,Active,36,64.65,3110,,,,inactive,
CCc1c2c(nc3ccc(OCc4cn(CCCC(=O)NO)nn4)cc13)-c1cc3c(c(=O)n1C2)COC(=O)[C@]3(O)CC,,1730,Active,85,,6270,,inactive,,,inactive
CCc1c2c(nc3ccc(OCc4cn(CCCCCC(=O)NO)nn4)cc13)-c1cc3c(c(=O)n1C2)COC(=O)[C@]3(O)CC,129,,Active,42,120.7,2050,Dose-dependent effect,,,inactive,
CCc1c2c(nc3ccc(OCc4cn(CCCCC(=O)NO)nn4)cc13)-c1cc3c(c(=O)n1C2)COC(=O)[C@]3(O)CC,,,Active,,155.4,4250,,,,,
CC[C@@]1(O)C(=O)OCc2c1cc1n(c2=O)Cc2cc3cc(OCc4cn(CCCCC(=O)NO)nn4)ccc3nc2-1,116,,Active,260,144.5,2500,,,,inactive,
